MEKK2 WT-MEK5: raises or lowers MEK5 binding to wildtype human MEKK2 PB1 domain; 1.1% of 290,000 active; AID 1531; binding response (% of control), % at 10 µM; bead flow cytometry, Alexa488-MEK5 binding to MEKK2 WT; actives lie on both sides; in the data active means binding response below about 67% or above about 130%
MEKK2mut PB1 HTS: signal of MEK5 binding to mutant human MEKK2 PB1 domain. 0.35% of 290,000 active. bead flow cytometry, Alexa488-MEK5 binding to MEKK2 mutant. percent response, % at 10 µM; in the data active means percent response above about 24%, passing the limit was not always enough
ABCG2 block: inhibitors of human ABCG2 transporter, ABCB1 counter-screen. Q9UNQ0. IgMXP3 cells, JC-1 efflux, flow cytometry. inhibition, % at 6.6 µM. 0.1% of 190,000 active;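 active means inhibition above 80%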;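 further: 0% = DMSO and 100% = nicardipine control wells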
Target sequence (Q9UNQ0 whole entry, looked up): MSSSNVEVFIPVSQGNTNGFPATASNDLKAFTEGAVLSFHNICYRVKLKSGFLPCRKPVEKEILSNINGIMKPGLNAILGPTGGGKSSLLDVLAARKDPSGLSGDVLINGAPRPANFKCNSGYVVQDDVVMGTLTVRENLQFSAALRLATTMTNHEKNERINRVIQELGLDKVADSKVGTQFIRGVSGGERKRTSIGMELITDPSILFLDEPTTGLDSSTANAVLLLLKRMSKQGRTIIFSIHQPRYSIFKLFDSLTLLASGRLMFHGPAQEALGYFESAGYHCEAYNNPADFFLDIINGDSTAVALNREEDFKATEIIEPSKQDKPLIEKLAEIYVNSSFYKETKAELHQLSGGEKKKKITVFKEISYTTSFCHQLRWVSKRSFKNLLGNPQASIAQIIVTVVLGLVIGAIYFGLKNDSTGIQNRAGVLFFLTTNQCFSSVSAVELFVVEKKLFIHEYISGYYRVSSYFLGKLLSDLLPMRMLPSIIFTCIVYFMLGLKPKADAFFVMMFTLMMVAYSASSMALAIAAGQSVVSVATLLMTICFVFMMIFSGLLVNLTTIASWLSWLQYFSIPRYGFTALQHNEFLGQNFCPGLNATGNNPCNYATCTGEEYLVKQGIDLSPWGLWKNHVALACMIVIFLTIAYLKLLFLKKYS
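System: two drug-resistant human cell lines, ABCG2 and ABCB1; controls: nicardipine high and DMSO low controls; times: 10 min exposure at 25 °C with rotation, no wash; detection: flow cytometry of retained JC-1 fluorescence; read-out basis: percent efflux inhibition, scaled nicardipine 100% to DMSO 0%; doses: one concentration, 6.6 µM final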
MEKK3 PB1 HTS: raises or lowers MEK5 binding to the human MEKK3 PB1 domain; Q99759; bead-based flow cytometry, Alexa488-MEK5 binding to MEKK3; actives lie on both sides; 0 = blocked by unlabeled MEK5, 100 = vehicle; binding response (% of control), % at 10 µM; 1.4% of 290,000 active;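 active means binding response more than 3 SD above or below the average of its plate-row segment, actives on both sides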;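 further: Alexa488 bead fluorescence after subtracting the streptavidin-only scavenger bead signal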
WT yeast gro inh: growth inhibition of WT yeast, mitochondrial fusion screen | inhibition, % at 10 µM | 2.1% of 190,000 active | mitochondrial fusion phenotypic screen, WT strain; in the data active means inhibition above about 58%; tested in S. cerevisiae
ABCB1 inh: inhibitors of human ABCB1 transporter, ABCG2 counter-screen | inhibition, % at 6.6 µM | AID 1326 | 0.067% of 190,000 active | CCRF-Adr cells, JC-1 efflux, flow cytometry; in the data active means inhibition above about 40%;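 further: 0% = vehicle and 100% = reference inhibitor; higher value means more JC-1 retained so stronger ABCB1 efflux block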
Starred values were filed as active, the others as inactive; . = no result given; [ ] = remark or other dose. Rows were chosen to be rich in hits. Some 3.5% of all compounds tested hit in one or more screens of this group.

SMILES	MEKK2 WT-MEK5	MEKK2mut PB1 HTS	ABCG2 block	MEKK3 PB1 HTS	WT yeast gro inh	ABCB1 inh
Cc1nc2ccccc2c2oc(C(=O)N3CCN(C4CCCCC4)CC3)cc12	99.0	-2.0	3.5	93.0	1.5	3.2
COc1cccc(C2CC(c3cccs3)=NN2S(C)(=O)=O)c1 (configuration not stated)	3.0*	19.0	1.6	100.0	-2.4	0.1
CCC(=O)NC(Nc1sc2c(c1C(=O)OC)CCC2)C(Cl)(Cl)Cl (configuration not stated)	92.0	-2.0	8.6	99.0	43.2	2.8
CN1CCc2c(sc3c2C(=O)NC(c2cccs2)N3)C1 (configuration not stated)	104.0	7.0	0.9	103.0	-8.7	0.1
O=C(N/N=C/c1c(Cl)cccc1Cl)c1n[nH]c2c1CCCC2	100.0	8.0	3.7	101.0	74.7*	-0.2
COc1ccc(OCCC(=O)N2CCCCC2)cc1	.	.	2.3	.	88.0*	0.8
Cc1cc(N/N=C/c2ccncc2)c([N+](=O)[O-])cc1[N+](=O)[O-]	90.0	-23.0	.	87.0	.	.
Cc1cccc(C)c1OCC(=O)N=Nc1c(O)[nH]c2ccc(Br)cc12	.	.	0.6	.	50.9	0.1
CCC1CCCCN1CCCNC(=O)c1ccc(/C=C2/Sc3ccccc3NC2=O)cc1 (configuration not stated)	151.0*	15.0	.	104.0	.	.
CC1CCCC(NC(=S)NC(=O)c2ccccc2Br)C1C (configuration not stated)	97.0	-2.0	-4.6	98.0	63.2*	-0.6
Cc1cccc(NC(=O)CSc2nnc(C)c(C)n2)c1	96.0	-7.0	.	104.0	.	.
CCOc1ccc(-n2cc(C(=O)N3CCCCCC3)c3cc(OC)c(OC)cc3c2=O)cc1	110.0	4.0	6.3	104.0	30.1	2.2
COCCn1c(=S)[nH]c2cc(C(=O)N3CCc4ccccc43)ccc2c1=O	96.0	6.0	15.1	98.0	76.5*	0.8
Clc1ccc(CSc2nnc(-c3c[nH]c4ccccc34)o2)cc1	109.0	5.0	3.6	106.0	-0.6	0.5
CC(=O)N(C1=C(N2CCOCC2)C(=O)c2ccccc2C1=O)c1ccc(C(=O)O)cc1	-1.0*	2.0	.	99.0	.	.
Fc1nc(F)c(F)c(NCCCNc2c(F)c(F)nc(F)c2F)c1F	90.0	-11.0	35.2	100.0	72.5*	0.1
COc1ccccc1NC(=O)c1ccc(CSc2ncccn2)cc1	96.0	0.0	6.8	100.0	7.2	0.9
COC(=O)Cc1cn(-c2ncc(C(F)(F)F)cc2Cl)c2ccccc12	104.0	10.0	2.4	110.0	84.2*	1.0
CCN(CC)S(=O)(=O)c1cccc(-c2nnc(SCC(=O)N3CCC(C(=O)O)CC3)n2N)c1	.	.	-0.1	.	-13.3	-0.4
Cc1c(C(=O)NCc2ccc3c(c2)OCO3)oc2ccc(Br)cc12	98.0	-2.0	-0.4	98.0	61.7*	-0.1
CCc1ccc2oc(C(=O)NCCc3ccc(S(N)(=O)=O)cc3)cc(=O)c2c1	104.0	7.0	.	104.0	.	.
COc1ccc(OC)c(NC(=O)CC2Oc3ccccc3NC2=O)c1 (configuration not stated)	108.0	4.0	.	102.0	.	.
COc1cc(C(=O)NNC(=S)NC(=O)/C=C/c2ccccc2)cc(OC)c1OC	86.0	-21.0	.	84.0	.	.
CCOC(=O)C(=NCC1CCCO1)NNc1ccccc1Cl (configuration not stated)	115.0	10.0	.	106.0	.	.
CCN1C(=O)C2C(c3ccc(O)c(OC)c3)NC(C)(C(=O)OC)C2C1=O (configuration not stated)	94.0	-6.0	-0.4	96.0	-6.3	0.0
SMILES	MEKK2 WT-MEK5	MEKK2mut PB1 HTS	ABCG2 block	MEKK3 PB1 HTS	WT yeast gro inh	ABCB1 inh
Cc1cccc(NC(=O)c2ccc(COc3ccccc3)o2)n1	94.0	-2.0	.	93.0	.	.
O=C(NCCCN1CCOCC1)c1ccccc1-c1ccccc1	108.0	5.0	1.8	102.0	74.5*	0.8
CC(C)CNC(=O)COC(=O)c1cc(Cl)cc(Cl)c1N	98.0	0.0	4.6	98.0	11.6	0.9
CC1CC(C)(C)NC(=S)N1CC(=O)N1CCN(Cc2ccccc2)CC1 (configuration not stated)	103.0	1.0	10.9	100.0	9.5	1.2
Oc1ccc(/C=N/Nc2cc(N3CCCC3)nc(N3CCCC3)n2)cc1	117.0	11.0	0.5	120.0	63.1*	0.1
CCS(=O)(=O)N1N=C(c2cccc(NS(C)(=O)=O)c2)CC1c1cccs1 (configuration not stated)	.	24.0*	.	13.0*[inhibitor]	.	.
COc1cc(-c2noc(C)n2)cc(OC)c1OC	103.0	1.0	.	101.0	.	.
C=CCOc1ccc2ccccc2c1/C=N/O	103.0	5.0	2.9	109.0	-5.1	0.8
NC(=S)N/N=C/c1ccccc1OCCSc1ccc(Cl)cc1	97.0	-1.0	1.7	104.0	64.3*	-0.3
COc1cc(/C=C/c2ccc(O)cc2)cc(OC)c1	100.0	-1.0	5.0	102.0	58.4*	.
O=C(N=Nc1c(O)[nH]c2ccc(Br)cc12)c1ccccc1-n1cccc1	.	.	21.2	.	83.3*	2.0
COc1ccc(OC)c(CCNC(=O)CCC(=O)N2CCOc3ccc(C)cc32)c1	103.0	3.0	.	98.0	.	.
Cc1ccn2c(NC(C)(C)C)c(-c3cccs3)nc2c1	99.0	-1.0	10.4	99.0	24.8	1.4
CCCC(=O)Nc1ccc(C(=O)NNC(=O)COc2ccc(Br)c(C)c2)cc1	.	.	3.0	.	10.3	0.1
CCC(C(=O)NC1CCCCCC1)n1nc(C)c2c(C)n(-c3ccccc3)nc2c1=O (configuration not stated)	98.0	0.0	.	96.0	.	.
C/C(=N\Nc1cccc2cccnc12)c1ccc(C)cc1	105.0	2.0	9.6	99.0	73.7*	0.5
CCC1(C)CC(CCN(Cc2ccco2)C(C)=O)(c2ccccc2)CCO1 (configuration not stated)	91.0	-6.0	0.5	99.0	-6.4	0.7
COc1ccccc1CNC(=O)N1CCN(c2ccccc2Cl)CC1	96.0	-5.0	.	100.0	.	.
COC(=O)Cc1ccc(NC(=S)NCCSc2ccc(C)cc2)cc1	103.0	2.0	2.6	106.0	68.1*	0.4
O=C(CCSCc1cccc(Cl)c1)NCCc1ccc(Cl)cc1	111.0	16.0	0.9	104.0	14.6	0.1
O=C(CCc1nnc2ccc(NCc3ccco3)nn12)N1CCN(c2ccc(F)cc2)CC1	100.0	1.0	.	100.0	.	.
c1csc(-c2csc3nc(CN4CCOCC4)nc(NCc4ccc5c(c4)OCO5)c23)c1	111.0	-1.0	7.2	105.0	63.7*	3.8

Source: PubChem BioAssay
